From the M2OR odorant receptor database
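Also: active if original authors judged signal statistically different from baseline.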

These compounds were tested against T1, OR2J2 (Homo sapiens) (UniProt O76002). Conditions: stereoisomer not certain.
T1 sequence (whole entry): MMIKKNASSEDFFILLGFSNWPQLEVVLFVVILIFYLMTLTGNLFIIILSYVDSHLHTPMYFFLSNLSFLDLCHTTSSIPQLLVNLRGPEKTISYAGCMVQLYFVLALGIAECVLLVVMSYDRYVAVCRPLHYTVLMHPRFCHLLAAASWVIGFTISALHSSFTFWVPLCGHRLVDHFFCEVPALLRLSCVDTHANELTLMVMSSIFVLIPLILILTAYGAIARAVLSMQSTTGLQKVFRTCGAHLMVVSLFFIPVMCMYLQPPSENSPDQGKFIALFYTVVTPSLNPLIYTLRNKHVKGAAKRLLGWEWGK
In short: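 Transient luciferase assays in mammalian cell lines were common, though methods varied by source. The values come from published papers and their supplementary material, with extra details from the original authors when needed. Responsive refers to a measured signal the original authors judged statistically different from baseline, and non-responsive (inactive) to the remainder.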
`CCCCCCCC(C)=O` was tested, and the “odorant receptor agonist call” value was “inactive”. In the case of `CCOC(=O)C(C)C`, the “odorant receptor agonist call” value is reported as “inactive”. With `CCCCCCOC(C)=O` the “odorant receptor agonist call” value was “inactive”. For `CCCCOC=O`, the “odorant receptor agonist call” value was “inactive”. In the case of `CCCCCOC(=O)CCCCC`, the “odorant receptor agonist call” value is reported as “inactive”. `CCCCCCC(C)=O` was tested, and the “odorant receptor agonist call” value was “inactive”. With `CCCCC(=O)O` the “odorant receptor agonist call” value was “inactive”. In the case of `O=C1CCOc2ccccc21`, the “odorant receptor agonist call” value is reported as “inactive”. With `CCCCCC(=O)CC` the “odorant receptor agonist call” value was “inactive”. With `O=C(c1ccccc1)c1ccccc1` the “odorant receptor agonist call” value was “inactive”. In the case of `CCCCCCO`, the “odorant receptor agonist call” value is reported as “inactive”. In the case of `CCC(=O)O`, the “odorant receptor agonist call” value is reported as “inactive”. In the case of `CC(C)=CCCC(C)CCO` (stereo not given), the “odorant receptor agonist call” value is reported as “inactive”. For `CC(=O)OCC=C(C)C`, the “odorant receptor agonist call” value was “inactive”. In the case of `CCCCC(C)=O`, the “odorant receptor agonist call” value is reported as “inactive”. With `CCCCOC(=O)C(C)OC(=O)CCC` (stereo not given) the “odorant receptor agonist call” value was “inactive”. For `COc1cc(C(=O)O)ccc1O`, the “odorant receptor agonist call” value was “inactive”. With `C=CCOC(=O)CCCCCC` the “odorant receptor agonist call” value was “inactive”. In the case of `CCCC(C)=O`, the “odorant receptor agonist call” value is reported as “inactive”. For `CCCCCO`, the “odorant receptor agonist call” value was “inactive”. With `CCCCCCCO` the “odorant receptor agonist call” value was “active”. With `CC(=O)Oc1ccccc1` the “odorant receptor agonist call” value was “inactive”. `CC12CCC(CC1=O)C2(C)C` (stereo not given) was tested, and the “odorant receptor agonist call” value was “inactive”. `CCCCCCCCCC(=O)[O-].[H+]` was tested, and the “odorant receptor agonist call” value was “inactive”. In the case of `CCCCCCCCC(=O)O`, the “odorant receptor agonist call” value is reported as “inactive”. With `CCCC(=O)C(C)=O` the “odorant receptor agonist call” value was “inactive”. In the case of `CCCCCCCCS`, the “odorant receptor agonist call” value is reported as “inactive”. For `CCCCCCCCCO`, the “odorant receptor agonist call” value was “active”. `CCCCCCCCCS` was tested, and the “odorant receptor agonist call” value was “inactive”. With `CCCCCCCCCCO` the “odorant receptor agonist call” value was “active”.
